Source: ChEMBL document CHEMBL3272089, “Synthesis and antitumor activity of dihydro-5-azacytidine, a hydrolytically stable analogue of 5-azacytidine” (J Med Chem, 1977)

Key:
[1] = tested on: L1210; test: Antitumor activity against mouse L1210 cells allografted in ip dosed mouse assessed as change in body weight at optimal dose administered qd on day 1 post tumor implantation measured on day 5 relative to control; assay type: functional
Method in brief: (§1)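 Mice bearing tumour cells implanted ip (intracerebrally in the IC-L1210 system) got compound in 0.9% saline ip on the stated schedule, or orally to nonfasting animals in the PO-L1210 system. Day-1 dosing, per day, or every 6 h counted from implantation. The value is the difference in average body weight change (g) on day 5 between the optimal-dose group (T) and controls (C).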

[2] = tested on: B16; test: Antitumor activity against mouse B16 cells allografted in ip dosed mouse assessed as increase in life span at optimal dose administered qd from day 1 to day 9 post tumor implantation relative to control; assay type: functional
[3] = tested on: Mus musculus; test: Toxicity in ip dosed mouse allografted with mouse L1210 cells assessed as dose required for optimal activity administered qd from day 1 to day 9 post tumor implantation; assay type: organism-based; conditions: in vivo
Method in brief: (§2)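 Tumour cells were implanted ip (intracerebrally for IC-L1210), with the compound given in 0.9% saline ip, or orally to nonfasting mice in PO-L1210. Dose–response series each halved the preceding dose, expressed as mg/kg per injection. Activity was read as % increase in life-span (% ILS) over untreated controls, and from this the minimum, optimal and maximum active doses were taken.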

[4] = tested on: L1210; test: Antitumor activity against mouse L1210 cells allografted in ip dosed mouse assessed as change in body weight at optimal dose administered qd from day 1 to day 9 post intracerebral tumor implantation measured on day 5 relative to control; assay type: functional; method in brief: as §1
[5] = tested on: L1210; test: Antitumor activity against mouse L1210 cells allografted in ip dosed mouse assessed as dose required for minimal activity administered qd on day 1, 5 and 9 post tumor implantation; assay type: functional; conditions: 24 h, read-out: MED; method in brief: as §2
[6] = tested on: Mus musculus; test: Toxicity in ip dosed mouse allografted with mouse B16 cells assessed as dose required for optimal activity administered qd from day 1 to day 9 post tumor implantation; assay type: organism-based; conditions: in vivo; method in brief: as §2
[7] = tested on: L1210; test: Antitumor activity against mouse L1210 cells allografted in ip dosed mouse assessed as dose required for minimal activity administered qd from day 1 to day 9 post intracerebral tumor implantation; assay type: functional; conditions: read-out: MED; method in brief: as §2
[8] = tested on: L1210; test: Antitumor activity against mouse L1210 cells allografted in ip dosed mouse assessed as dose required for maximal activity administered qd from day 1 to day 9 post intracerebral tumor implantation; assay type: functional; method in brief: as §2
[9] = tested on: L1210; test: Antitumor activity against mouse L1210 cells allografted in ip dosed mouse assessed as dose required for minimal activity administered qd from day 1 to day 9 post tumor implantation; assay type: functional; conditions: read-out: MED; method in brief: as §2
[10] = tested on: B16; test: Antitumor activity against mouse B16 cells allografted in ip dosed mouse assessed as change in body weight at optimal dose administered qd from day 1 to day 9 post tumor implantation measured on day 5 relative to control; assay type: functional; method in brief: as §1
[11] = Therapeutic index, ratio of toxicity in ip dosed mouse allografted with mouse L1210 cells assessed as highest dose required for 40% increase in life span to antitumor activity against mouse L1210 cells allografted in ip dosed mouse assessed as lowest dose required for 40% increase in life span; assay type: organism-based; conditions: in vivo, read-out: TI
Method in brief: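 L1210 cells implanted ip in mice. Drug in 0.9% saline given ip once daily on days 1-9 (QD1-9), dose-response with each dose half of the next higher. % ILS measured against untreated controls. Dose-response data were pooled from five QD1-9 experiments. TI = highest dose giving 40% ILS ÷ lowest dose giving 40% ILS.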

[12] = tested on: P388; test: Antitumor activity against mouse P388 cells allografted in ip dosed mouse assessed as increase in life span at optimal dose administered qd from day 1 to day 9 post tumor implantation relative to control; assay type: functional
[13] = tested on: L1210; test: Antitumor activity against mouse L1210 cells allografted in ip dosed mouse assessed as increase in life span at optimal dose administered qd on day 1, 5 and 9 post tumor implantation relative to control; assay type: functional
Method in brief: (§3)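 L1210 leukemia cells implanted ip in mice. Drug given ip in 0.9% saline: day 1 only (QD1); days 1, 5, 9 (Q4D); every 6 h on days 1, 5, 9 (Q4D(Q6H)); or days 1-9 (QD1-9). Dose-response run in twofold steps, dose in mg/kg per injection. % ILS versus untreated controls at the optimal dose. Toxicity taken as test minus control body-weight change on day 5.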

[14] = tested on: L1210; test: Antitumor activity against mouse L1210 cells allografted in po dosed mouse assessed as change in body weight at optimal dose administered qd from day 1 to day 9 post tumor implantation measured on day 5 relative to control; assay type: functional; method in brief: as §1
[15] = tested on: L1210; test: Antitumor activity against mouse L1210 cells allografted in ip dosed mouse assessed as dose required for minimal activity administered qd on day 1 post tumor implantation; assay type: functional; conditions: 24 h, read-out: MED; method in brief: as §2
[16] = tested on: L1210; test: Antitumor activity against mouse L1210 cells allografted in ip dosed mouse assessed as dose required for maximal activity administered every 6 hrs on day 1, 5 and 9 post tumor implantation; assay type: functional; method in brief: as §2
[17] = tested on: L1210; test: Antitumor activity against mouse L1210 cells allografted in ip dosed mouse assessed as increase in life span at optimal dose administered every 6 hrs on day 1, 5 and 9 post tumor implantation relative to control; assay type: functional; method in brief: as §3
[18] = tested on: Mus musculus; test: Toxicity in ip dosed mouse allografted with mouse L1210 cells assessed as dose required for optimal activity administered every 6 hrs on day 1, 5 and 9 post tumor implantation; assay type: organism-based; conditions: in vivo; method in brief: as §2
[19] = tested on: P388; test: Antitumor activity against mouse P388 cells allografted in ip dosed mouse assessed as change in body weight at optimal dose administered qd from day 1 to day 9 post tumor implantation measured on day 5 relative to control; assay type: functional; method in brief: as §1
[20] = tested on: L1210; test: Antitumor activity against mouse L1210 cells allografted in ip dosed mouse assessed as dose required for minimal activity administered every 6 hrs on day 1, 5 and 9 post tumor implantation; assay type: functional; conditions: read-out: MED; method in brief: as §2
[21] = tested on: Mus musculus; test: Toxicity in ip dosed mouse allografted with mouse L1210 cells assessed as dose required for optimal activity administered qd from day 1 to day 9 post intracerebral tumor implantation; assay type: organism-based; conditions: in vivo; method in brief: as §2
[22] = tested on: L1210; test: Antitumor activity against mouse L1210 cells allografted in ip dosed mouse assessed as increase in life span at optimal dose administered qd from day 1 to day 9 post tumor implantation relative to control; assay type: functional; method in brief: as §3
[23] = tested on: L1210; test: Antitumor activity against 5-azacytidine-resistant mouse L1210 cells allografted in ip dosed mouse assessed as increase in life span at optimal dose administered qd from day 1 to day 9 post tumor implantation relative to control; assay type: functional
Method in brief: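 An L1210 subline resistant to 5-azacytidine (L1210/AZA) was implanted ip in mice. Drug given ip in 0.9% saline, dose-response in twofold steps, dose in mg/kg per injection. % ILS over untreated control survival at the optimal dose. Test minus control body-weight change on day 5.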

[24] = Therapeutic index, ratio of toxicity in ip dosed mouse allografted with mouse L1210 cells assessed as optimal dose required for maximum increase in life span to antitumor activity against mouse L1210 cells allografted in ip dosed mouse assessed as lowest dose required for 40% increase in life span; assay type: organism-based; conditions: in vivo, read-out: TI
Method in brief: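 Mice tumored ip with L1210 and treated ip on days 1-9 (QD1-9) with drug in 0.9% saline, using serial twofold dose dilutions. Survival gain over untreated controls was expressed as % ILS. Dose-response relationships came from five QD1-9 experiments. TI = optimal dose for maximum % ILS ÷ lowest dose giving 40% ILS.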

[25] = tested on: P388; test: Antitumor activity against mouse P388 cells allografted in ip dosed mouse assessed as dose required for minimal activity administered qd from day 1 to day 9 post tumor implantation; assay type: functional; conditions: read-out: MED; method in brief: as §2
[26] = tested on: L1210; test: Antitumor activity against mouse L1210 cells allografted in po dosed mouse assessed as dose required for minimal activity administered qd from day 1 to day 9 post tumor implantation; assay type: functional; conditions: read-out: MED; method in brief: as §2

Row | SMILES | Activity [1] [g] | ILS [2] [%] | Activity [3] [mg/kg] | Activity [4] [g] | minimal effective dose [5] [mg/kg] | Activity [6] [mg/kg] | minimal effective dose [7] [mg/kg] | MAD [8] [mg/kg] | minimal effective dose [9] [mg/kg] | Activity [10] [g] | selectivity ratio [11] | ILS [12] [%] | ILS [13] [%] | Activity [14] [g] | minimal effective dose [15] [mg/kg] | MAD [16] [mg/kg] | ILS [17] [%] | Activity [18] [mg/kg] | Activity [19] [g] | minimal effective dose [20] [mg/kg] | other results
1 | Cl.NC1=NC(=O)N([C@@H]2O[C@H](CO)[C@@H](O)[C@H]2O)CN1 | -3.1 | 19 | 100 | -1.9 | 12.5 | 100 | 25 | 100 | 3.13 | -3.3 | 40 | 85 | 96 | -4.4 | 300 | 150 | 68 | 125 | -4.3 | 9.4 | Activity [21]: 100 mg/kg; ILS [22]: 116%; ILS [23]: 0%; selectivity ratio [24]: 10; minimal effective dose [25]: 12.5 mg/kg; minimal effective dose [26]: 200 mg/kg
2 | Nc1ncn([C@@H]2O[C@H](CO)[C@@H](O)[C@H]2O)c(=O)n1 [AZACITIDINE] | -3.8 | 20 | 3 | -0.5 | 5 | 3 | 0.75 | 0.75 | 0.75 | 1.5 | 14 | 127 | 94 | -4.1 | 12.5 | 5 | 126 | 5 | -4.3 | 1.25 | Activity [21]: 0.75 mg/kg; ILS [22]: 128%; ILS [23]: 0%; selectivity ratio [24]: 7.5; minimal effective dose [25]: 0.75 mg/kg; minimal effective dose [26]: 1.56 mg/kg
